Data: ChEMBL document CHEMBL4261631, “Synthetic thiosemicarbazones as a new class of Mycobacterium tuberculosis protein tyrosine phosphatase A inhibitors” (Bioorg Med Chem, 2018)

Columns and labels:
[1] = target: T1, Low molecular weight protein-tyrosine phosphatase A (Mycobacterium tuberculosis) (UniProt P9WIA1); assay: Inhibition of recombinant Mycobacterium tuberculosis PtpA at 25 uM using p-nitrophenyl phosphate as substrate preincubated for 10 mins followed by substrate addition and measured every minute for 10 mins by UV-VIS spectrophotometric analysis
T1 sequence (whole entry): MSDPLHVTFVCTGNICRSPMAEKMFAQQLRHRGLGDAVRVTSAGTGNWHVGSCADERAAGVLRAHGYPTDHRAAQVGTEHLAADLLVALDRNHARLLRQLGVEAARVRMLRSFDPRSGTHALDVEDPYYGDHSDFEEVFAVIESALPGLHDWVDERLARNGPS
Outline: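 Single-point screen at 25 µM final (from 1 mM DMSO stock, 2.5% DMSO final). 50 nM recombinant Mtb PtpA in 20 mM imidazole pH 7.0, premixed with compound 10 min at 37 °C. Reaction started with 10 mM pNPP. A410 read each min for 10 min at 37 °C. Residual activity from absorbance difference 7 min minus 2 min versus no-inhibitor wells. Triplicate.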

[2] = target: T2, Low molecular weight protein-tyrosine phosphatase A (Mycobacterium tuberculosis, UniProt P9WIA1); assay: Inhibition of recombinant Mycobacterium tuberculosis PtpA using p-nitrophenyl phosphate as substrate preincubated for 10 mins followed by substrate addition and measured every minute for 10 mins by UV-VIS spectrophotometric analysis
T2 sequence (P9WIA1 whole entry): T1 sequence (whole entry)
Outline: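 Recombinant Mtb PtpA at 50 nM in 20 mM imidazole pH 7.0, premixed with inhibitor (0.5–50 µM, DMSO ≤4% v/v) 10 min at 37 °C. Started with 10 mM pNPP. A410 read each min for 10 min at 37 °C. Residual activity from 7 min minus 2 min absorbance versus no-inhibitor wells. IC50 by linear regression of % inhibition versus concentration. Triplicate, mean ± SD of three experiments.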

Q: For COc1ccc(/C=N/NC(=S)Nc2ccc(C)cc2)cc1OC, which inhibition [1] is on record?
A: 6.6%

Q: COc1ccc(/C=N/NC(=S)Nc2ccc(OC)cc2)cc1 was tested. Which inhibition [1] did it give?
A: 0%

Q: How did the inhibition [1] turn out when COc1ccc(NC(=S)N/N=C/c2cccc3ccccc23)cc1 was run?
A: 22.7%

Q: With COc1ccc(NC(=S)N/N=C/c2ccc3c(c2)OCO3)cc1 as the compound, how does the inhibition [1] read?
A: 0%

Q: With COc1ccc(NC(=S)N/N=C/c2ccccc2[N+](=O)[O-])cc1 as the compound, how does the inhibition [1] read?
A: 0%

Q: How did the inhibition [1] turn out when COc1ccc(OC)c(/C=N/NC(=S)Nc2cccc3ccccc23)c1 was run?
A: 44.2%

Q: COc1ccc(/C=N/NC(=S)Nc2cccc3ccccc23)cc1 was tested. Which inhibition [1] did it give?
A: 22.6%

Q: For COc1ccc(NC(=S)N/N=C/c2ccc(Cl)cc2)cc1, which inhibition [1] is on record?
A: 1%

Q: Which inhibition [1] does the source give for COc1cc(/C=N/NC(=S)Nc2ccc(C)cc2)cc(OC)c1OC here?
A: 0%

Q: Which IC50 [2] does the source give for S=C(N/N=C/c1ccc2ccccc2c1)Nc1cccc2ccccc12 here?
A: 23.7 µM

Q: And the inhibition [1]?
A: 67.7%

Q: For COc1cc(/C=N/NC(=S)Nc2cccc3ccccc23)cc(OC)c1OC, which inhibition [1] is on record?
A: 0%

Q: With COc1ccc(OC)c(/C=N/NC(=S)Nc2ccc(C)cc2)c1 as the compound, how does the inhibition [1] read?
A: 2.8%

Q: Which inhibition [1] does the source give for Cc1ccc(NC(=S)N/N=C/c2ccc([N+](=O)[O-])cc2)cc1 here?
A: 37.2%

Q: S=C(N/N=C/c1ccc2c(c1)OCO2)Nc1cccc2ccccc12 was tested. Which IC50 [2] did it give?
A: 17.8 µM

Q: What about the inhibition [1] of the same compound?
A: 62.6%

Q: How did the inhibition [1] turn out when COc1cc(/C=N/NC(=S)Nc2ccc(C)cc2)ccc1O was run?
A: 8.8%

Q: For Cc1ccc(NC(=S)N/N=C/c2ccc(N(C)C)cc2)cc1, which inhibition [1] is on record?
A: 35.4%

Q: What does the source list for COc1ccc(NC(=S)N/N=C/c2ccc([N+](=O)[O-])cc2)cc1?
A: IC50 [2]: 15.1 µM; inhibition [1]: 64.4%

Q: How did the inhibition [1] turn out when COc1ccc(NC(=S)N/N=C/c2ccc3ccccc3c2)cc1 was run?
A: 23.7%

Q: Which inhibition [1] does the source give for Cc1ccc(NC(=S)N/N=C/c2ccc(-c3ccccc3)cc2)cc1 here?
A: 26.3%

Q: How did the inhibition [1] turn out when Cc1ccc(NC(=S)N/N=C/c2ccc(Cl)cc2)cc1 was run?
A: 4.9%

Q: Which inhibition [1] does the source give for Cc1ccc(/C=N/NC(=S)Nc2ccc(C)cc2)cc1 here?
A: 0.7%

Q: Which inhibition [1] does the source give for O=[N+]([O-])c1ccccc1/C=N/NC(=S)Nc1cccc2ccccc12 here?
A: 52.4%

Q: How did the inhibition [1] turn out when COc1ccc(NC(=S)N/N=C/c2ccc(-c3ccccc3)cc2)cc1 was run?
A: 41.2%

Q: How did the IC50 [2] turn out when COc1ccc(/C=N/NC(=S)Nc2cccc3ccccc23)cc1OC was run?
A: 18.2 µM

Q: And the inhibition [1]?
A: 64.5%

Q: How did the inhibition [1] turn out when S=C(N/N=C/c1cccc2ccccc12)Nc1cccc2ccccc12 was run?
A: 10.3%

Q: With COc1ccc(NC(=S)N/N=C/c2cc(OC)ccc2OC)cc1 as the compound, how does the inhibition [1] read?
A: 0%

Q: COc1ccc(NC(=S)N/N=C/c2ccccc2)cc1 was tested. Which inhibition [1] did it give?
A: 0%

Q: How did the inhibition [1] turn out when COc1ccc(NC(=S)N/N=C/c2ccc(OC)c(OC)c2)cc1 was run?
A: 0%

Q: How did the inhibition [1] turn out when COc1ccc(NC(=S)N/N=C/c2ccc(C)cc2)cc1 was run?
A: 0%

Q: For CN(C)c1ccc(/C=N/NC(=S)Nc2cccc3ccccc23)cc1, which inhibition [1] is on record?
A: 51.6%

Q: With S=C(N/N=C/c1ccccc1)Nc1cccc2ccccc12 as the compound, how does the inhibition [1] read?
A: 58.1%

Q: Cc1ccc(NC(=S)N/N=C/c2ccc(Cl)c(Cl)c2)cc1 was tested. Which inhibition [1] did it give?
A: 23.4%

Q: How did the inhibition [1] turn out when S=C(N/N=C/c1ccc(Cl)cc1)Nc1cccc2ccccc12 was run?
A: 0%

Q: For COc1ccc(NC(=S)N/N=C/c2cc(OC)c(OC)c(OC)c2)cc1, which inhibition [1] is on record?
A: 0%

Q: How did the inhibition [1] turn out when COc1ccc(NC(=S)N/N=C/c2ccc(N(C)C)cc2)cc1 was run?
A: 3.9%

Q: With Cc1ccc(NC(=S)N/N=C/c2ccc3c(c2)OCO3)cc1 as the compound, how does the inhibition [1] read?
A: 25.9%

Q: With S=C(N/N=C/c1ccc(Cl)c(Cl)c1)Nc1cccc2ccccc12 as the compound, how does the IC50 [2] read?
A: 13.4 µM

Q: What about the inhibition [1] of the same compound?
A: 83.7%

Q: For Cc1ccc(NC(=S)N/N=C/c2ccccc2[N+](=O)[O-])cc1, which inhibition [1] is on record?
A: 21.6%

Q: For COc1cc(/C=N/NC(=S)Nc2cccc3ccccc23)ccc1O, which inhibition [1] is on record?
A: 0%

Q: With Cc1ccc(NC(=S)N/N=C/c2ccccc2)cc1 as the compound, how does the inhibition [1] read?
A: 16.6%

Q: Which inhibition [1] does the source give for COc1ccc(NC(=S)N/N=C/c2ccc(O)c(OC)c2)cc1 here?
A: 6.6%

Q: With Cc1ccc(NC(=S)N/N=C/c2cccc3ccccc23)cc1 as the compound, how does the inhibition [1] read?
A: 33.7%

Q: Which inhibition [1] does the source give for COc1ccc(/C=N/NC(=S)Nc2ccc(C)cc2)cc1 here?
A: 8.9%

Q: Cc1ccc(NC(=S)N/N=C/c2ccc3ccccc3c2)cc1 was tested. Which inhibition [1] did it give?
A: 29.3%

Q: How did the inhibition [1] turn out when COc1ccc(NC(=S)N/N=C/c2ccc(Cl)c(Cl)c2)cc1 was run?
A: 21.4%
